According to article PMC5302092 (Cell, 2017):
Residues, ends and D or L forms follow the SMILES beside them. *: point of attachment. Octanoyl = CCCCCCCC(=O)*

Assays:
cathepsin L = cathepsin L (Homo sapiens, UniProt P07711); assay: in vitro protease inhibition assay, cathepsin L; format: biochemical; details: result in words
In short: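 Commercial cathepsin L (0.02 μg/ml) in 50 mM MES pH 5.5 with 5 mM DTT. Substrate z-FR-AMC at 20 μM added last to the enzyme/test compound mix; final DMSO below 5%. Fluorescence read-out; leupeptin as positive control. Normalized activity data were curve-fitted.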

cathepsin S = cathepsin S (Homo sapiens, UniProt P25774); assay: in vitro protease inhibition assay, cathepsin S; format: biochemical; details: read-out: activity against cathepsin S (IC50)
In short: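 Commercial cathepsin S pre-activated for 2 h at 10 μg/ml in 50 mM MES pH 5.5 with 5 mM DTT, then diluted to 100 ng/ml. Assayed with 10 μM z-FR-AMC, which was added last to the enzyme/test compound mix; final DMSO below 5%. Fluorogenic read-out; leupeptin as positive control. Normalized activity data fitted to give IC50.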

[1] = biological target: cathepsin L (CTSL1) catalytic cysteine Cys138 (Homo sapiens, UniProt P07711); assay: competitive isoTOP-ABPP, THP-1 membrane fraction, cathepsin L; format: binding; details: 250 nM, THP-1 membranes; R > 5 = targeted
In short: (§1)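 THP-1 cells grown in RPMI with 10% FBS, penicillin, streptomycin, glutamine and 50 μM βME (37 °C, 5% CO2, <10 passages). Differentiated with 200 nM PMA for 18 h, then 3 more days. Sonicated lysate spun at 100,000 g for 45 min; membrane fraction set to 1.5 mg/mL. Test compound (final 25 μM, 2.5 μM or 250 nM) or 1% TFA water vehicle for 30 min, then 100 μM IA-alkyne for 30 min, ambient temperature.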

[2] = biological target: cathepsin C (CTSC) catalytic cysteine Cys258 (Homo sapiens, UniProt P53634); assay: competitive isoTOP-ABPP, THP-1 membrane fraction, cathepsin C; format: binding
In short: as §1

cathepsin B (CTSB) = cathepsin B (CTSB) (Homo sapiens, UniProt P07858); assay: competitive isoTOP-ABPP, THP-1 membrane fraction, cathepsin B; format: binding; details: 250 nM, THP-1 membranes
In short: as §1

cathepsin H (CTSH) = biological target: T1, cathepsin H (CTSH) (Homo sapiens, UniProt P09668); assay: competitive isoTOP-ABPP, THP-1 membrane fraction, cathepsin H; format: binding; details: 250 nM, THP-1 membranes
T1 sequence (P09668 98-335): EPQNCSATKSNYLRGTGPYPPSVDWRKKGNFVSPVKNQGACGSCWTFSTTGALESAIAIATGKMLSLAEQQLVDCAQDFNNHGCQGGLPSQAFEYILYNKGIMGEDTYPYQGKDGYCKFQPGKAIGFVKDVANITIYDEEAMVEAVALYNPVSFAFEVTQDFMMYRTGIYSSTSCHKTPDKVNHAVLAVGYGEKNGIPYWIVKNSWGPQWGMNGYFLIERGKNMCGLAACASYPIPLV
In short: as §1

cathepsin S (CTSS) = cathepsin S (CTSS) (Homo sapiens, UniProt P25774); assay: competitive isoTOP-ABPP, THP-1 membrane fraction, cathepsin S; format: binding
In short: as §1

cathepsin Z (CTSZ) = cathepsin Z (CTSZ) (Homo sapiens, UniProt Q9UBR2); assay: competitive isoTOP-ABPP, THP-1 membrane fraction, cathepsin Z; format: binding
In short: as §1

[3] = competitive isoTOP-ABPP, proteome-wide cysteine selectivity; format: binding, human; details: THP-1, Ramos, H1975 proteomes
In short: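 Proteomes came from THP-1 (RPMI, 10% FBS, βME, PMA-differentiated), Ramos (RPMI, 10% FBS) and H1975 (DMEM, 20% FBS) cells. Sonicated and split at 100,000 g into soluble and membrane fractions (1.5 mg/mL); some lysed into sodium acetate at pH 5 or 5.5. Test compound or vehicle for 30 min, then 100 μM IA-alkyne for 30 min, then isotopic biotin-tag click, enrichment, trypsin/TEV digests and LC-MS/MS. Cysteines with heavy/light MS1 ratio R > 5 called targeted.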

cathepsin S (CTSS), sequence (P25774 115-331): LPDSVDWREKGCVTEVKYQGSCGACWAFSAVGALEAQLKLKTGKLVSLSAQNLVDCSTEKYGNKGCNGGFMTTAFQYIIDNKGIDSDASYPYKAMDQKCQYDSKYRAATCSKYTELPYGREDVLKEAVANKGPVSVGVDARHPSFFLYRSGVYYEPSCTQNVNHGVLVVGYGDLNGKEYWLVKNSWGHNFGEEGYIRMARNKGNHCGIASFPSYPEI
cathepsin Z (CTSZ), sequence (Q9UBR2 62-303): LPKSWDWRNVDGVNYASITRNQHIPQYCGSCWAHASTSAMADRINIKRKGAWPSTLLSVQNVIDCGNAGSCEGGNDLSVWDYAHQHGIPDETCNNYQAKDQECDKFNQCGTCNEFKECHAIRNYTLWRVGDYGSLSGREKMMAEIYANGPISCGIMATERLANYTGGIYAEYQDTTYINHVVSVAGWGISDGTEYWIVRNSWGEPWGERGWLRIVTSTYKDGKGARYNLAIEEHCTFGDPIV
cathepsin C (CTSC) catalytic cysteine Cys258, sequence (P53634 25-463): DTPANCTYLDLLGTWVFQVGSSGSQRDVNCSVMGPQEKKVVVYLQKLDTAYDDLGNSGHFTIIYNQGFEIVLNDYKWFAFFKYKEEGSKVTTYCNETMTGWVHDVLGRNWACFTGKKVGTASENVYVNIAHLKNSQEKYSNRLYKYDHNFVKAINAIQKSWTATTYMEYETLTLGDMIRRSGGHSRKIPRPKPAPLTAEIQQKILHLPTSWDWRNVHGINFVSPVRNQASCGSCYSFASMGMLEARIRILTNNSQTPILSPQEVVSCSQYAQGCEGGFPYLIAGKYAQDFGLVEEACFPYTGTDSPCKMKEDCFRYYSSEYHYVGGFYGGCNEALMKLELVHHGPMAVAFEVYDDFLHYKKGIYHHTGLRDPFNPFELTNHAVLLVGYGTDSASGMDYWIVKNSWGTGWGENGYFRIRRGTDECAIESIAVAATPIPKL
cathepsin S, sequence (P25774 115-331, species assumed): as the sequence (P25774 115-331) above
cathepsin L (CTSL1) catalytic cysteine Cys138, sequence (P07711 114-333): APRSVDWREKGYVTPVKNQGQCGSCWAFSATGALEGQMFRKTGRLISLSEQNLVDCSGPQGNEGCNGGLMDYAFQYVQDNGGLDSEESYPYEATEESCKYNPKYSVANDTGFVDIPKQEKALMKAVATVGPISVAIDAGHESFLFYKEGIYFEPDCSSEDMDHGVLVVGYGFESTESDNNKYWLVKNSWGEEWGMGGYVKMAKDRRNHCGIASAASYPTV
cathepsin L, sequence (P07711 114-333, species assumed): as the sequence (P07711 114-333) above

SMILES | inhibitory activity against cathepsin L (IC50) (cathepsin L) | IC50 (cathepsin S) | R value (heavy/light MS1 ratio), blockade of IA-alkyne labeling of CTSL1 Cys138 [1] | R value (heavy/light MS1 ratio), CTSC catalytic cysteine Cys258 ([2]; 250 nM, THP-1 membranes) | R value (heavy/light MS1 ratio), CTSC ([2]; 25 μM, THP-1) | R value (heavy/light MS1 ratio), CTSB (cathepsin B (CTSB)) | R value (heavy/light MS1 ratio), CTSH (cathepsin H (CTSH)) | R value (heavy/light MS1 ratio), CTSS (cathepsin S (CTSS); 250 nM, THP-1 membranes) | R value (heavy/light MS1 ratio), CTSS (cathepsin S (CTSS); 25 μM, THP-1) | R value (heavy/light MS1 ratio), CTSZ (cathepsin Z (CTSZ); 250 nM, THP-1 membranes) | R value (heavy/light MS1 ratio), CTSZ (cathepsin Z (CTSZ); 25 μM, THP-1) | R value (heavy/light MS1 ratio), non-cathepsin cysteines (no additional targets) [3]
CCCCCCCC(=O)N[C@@H](CCSC)C(=O)N[C@H](C=O)Cc1ccccc1 [Compound 16, N-octanoyl-Met-Phe-H] (Octanoyl-Met-Phe-aldehyde) | undetectable activity | 13 nM |  |  |  |  |  |  |  |  |  | 
N[C@@H](Cc1ccccc1)C(=O)N[C@H](C=O)Cc1ccccc1 [Phe-Phe-H] (H-Phe-Phe-aldehyde) |  |  | > 20 | > 2.78 | > 5 | < 2.0 | < 2.0 | < 2.0 | > 5 | < 2.0 | > 5 | < 2.0
